Results: ChEMBL document CHEMBL1152695, “Development of 3-substituted-1H-indole derivatives as NR2B/NMDA receptor antagonists” (Bioorg Med Chem, 2009)

Key:
Mus musculus [1] = experiment: Anticonvulsant activity in ip dosed DBA/2 mouse assessed as inhibition of auditory stimulation-induced tonic seizures administered 30 mins before auditory stimulation; format: functional; conditions: DBA/2, ip
Summary of the method: (§1)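 DBA/2 mice (8–12 g, 22–25 days old), either sex, groups of 10. Given ip in 50% DMSO/50% saline at 0.1 mL/10 g, 30 min before testing. After 60 s habituation under a dome, sound (12–16 kHz, 109 dB) applied for 60 s or until tonic extension. Latency and incidence of each seizure phase scored.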

Mus musculus [2] = experiment: Anticonvulsant activity in ip dosed DBA/2 mouse assessed as inhibition of auditory stimulation-induced clonic seizures administered 30 mins before auditory stimulation; format: functional; conditions: DBA/2, ip; summary of the method: as §1
[3] = molecular target: Glutamate receptor ionotropic, NMDA 2B (Rattus norvegicus) (UniProt Q00960); experiment: Antagonist activity at NMDA NR2B receptor in Wistar rat CA1 pyramidal neurons assessed as reduction of NMDA-induced inward currents at 100 uM at holding potential of -60 mV by patch-clamp technique; format: functional, cell-based; set-up: scale not given: the % may be the effect or the level left; conditions: Pyramidal neuron
Summary of the method: (§2)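 Rat hippocampal slices; whole-cell currents recorded from single CA1 pyramidal neurons held at -60 mV. Inward current evoked by NMDA (50 µM, 5 s) plus glycine (0.5 µM). Compound bath-perfused at 1, 10 or 100 µM for 5 min. Amplitude taken as peak minus baseline, from at least three consecutive responses in control and in compound. Sets compared by unpaired t-test; percent reduction reported as mean ± SEM.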

[4] = molecular target: Glutamate receptor ionotropic, NMDA 2B (Rattus norvegicus, UniProt Q00960); experiment: Displacement of [3H]ifenprodil from NMDA NR2B receptor in Wistar rat cerebral cortex membrane; format: tissue-based
[5] = molecular target: Glutamate receptor ionotropic, NMDA 2B (Rattus norvegicus) (UniProt Q00960); experiment: Antagonist activity at NMDA NR2B receptor in Wistar rat CA1 pyramidal neurons assessed as reduction of NMDA-induced inward currents at 10 uM at holding potential of -60 mV by patch-clamp technique; format: functional, cell-based; set-up: scale not given: the % may be the effect or the level left; conditions: Pyramidal neuron; summary of the method: as §2
[6] = molecular target: Glutamate receptor ionotropic, NMDA 2B (Rattus norvegicus) (UniProt Q00960); experiment: Antagonist activity at NMDA NR2B receptor in Wistar rat CA1 pyramidal neurons assessed as reduction of NMDA-induced inward currents at 1 uM at holding potential of -60 mV by patch-clamp technique; format: functional, cell-based; set-up: scale not given: the % may be the effect or the level left; conditions: Pyramidal neuron; summary of the method: as §2
[7] = molecular target: Glutamate receptor ionotropic, NMDA 2B (Rattus norvegicus) (UniProt Q00960); experiment: Antagonist activity at NMDA NR2B receptor in Wistar rat CA1 pyramidal neurons assessed as inhibition of NMDA-induced inward currents at holding potential of -60 mV by patch-clamp technique; format: functional, cell-based; conditions: Pyramidal neuron; summary of the method: as §2
[8] = molecular target: Glutamate receptor ionotropic, NMDA 2B (Rattus norvegicus) (UniProt Q00960); experiment: Displacement of [3H]ifenprodil from NMDA NR2B receptor in Wistar rat cerebral cortex membrane at 10 uM; format: tissue-based

Sequence of Glutamate receptor ionotropic, NMDA 2B (Q00960 whole entry): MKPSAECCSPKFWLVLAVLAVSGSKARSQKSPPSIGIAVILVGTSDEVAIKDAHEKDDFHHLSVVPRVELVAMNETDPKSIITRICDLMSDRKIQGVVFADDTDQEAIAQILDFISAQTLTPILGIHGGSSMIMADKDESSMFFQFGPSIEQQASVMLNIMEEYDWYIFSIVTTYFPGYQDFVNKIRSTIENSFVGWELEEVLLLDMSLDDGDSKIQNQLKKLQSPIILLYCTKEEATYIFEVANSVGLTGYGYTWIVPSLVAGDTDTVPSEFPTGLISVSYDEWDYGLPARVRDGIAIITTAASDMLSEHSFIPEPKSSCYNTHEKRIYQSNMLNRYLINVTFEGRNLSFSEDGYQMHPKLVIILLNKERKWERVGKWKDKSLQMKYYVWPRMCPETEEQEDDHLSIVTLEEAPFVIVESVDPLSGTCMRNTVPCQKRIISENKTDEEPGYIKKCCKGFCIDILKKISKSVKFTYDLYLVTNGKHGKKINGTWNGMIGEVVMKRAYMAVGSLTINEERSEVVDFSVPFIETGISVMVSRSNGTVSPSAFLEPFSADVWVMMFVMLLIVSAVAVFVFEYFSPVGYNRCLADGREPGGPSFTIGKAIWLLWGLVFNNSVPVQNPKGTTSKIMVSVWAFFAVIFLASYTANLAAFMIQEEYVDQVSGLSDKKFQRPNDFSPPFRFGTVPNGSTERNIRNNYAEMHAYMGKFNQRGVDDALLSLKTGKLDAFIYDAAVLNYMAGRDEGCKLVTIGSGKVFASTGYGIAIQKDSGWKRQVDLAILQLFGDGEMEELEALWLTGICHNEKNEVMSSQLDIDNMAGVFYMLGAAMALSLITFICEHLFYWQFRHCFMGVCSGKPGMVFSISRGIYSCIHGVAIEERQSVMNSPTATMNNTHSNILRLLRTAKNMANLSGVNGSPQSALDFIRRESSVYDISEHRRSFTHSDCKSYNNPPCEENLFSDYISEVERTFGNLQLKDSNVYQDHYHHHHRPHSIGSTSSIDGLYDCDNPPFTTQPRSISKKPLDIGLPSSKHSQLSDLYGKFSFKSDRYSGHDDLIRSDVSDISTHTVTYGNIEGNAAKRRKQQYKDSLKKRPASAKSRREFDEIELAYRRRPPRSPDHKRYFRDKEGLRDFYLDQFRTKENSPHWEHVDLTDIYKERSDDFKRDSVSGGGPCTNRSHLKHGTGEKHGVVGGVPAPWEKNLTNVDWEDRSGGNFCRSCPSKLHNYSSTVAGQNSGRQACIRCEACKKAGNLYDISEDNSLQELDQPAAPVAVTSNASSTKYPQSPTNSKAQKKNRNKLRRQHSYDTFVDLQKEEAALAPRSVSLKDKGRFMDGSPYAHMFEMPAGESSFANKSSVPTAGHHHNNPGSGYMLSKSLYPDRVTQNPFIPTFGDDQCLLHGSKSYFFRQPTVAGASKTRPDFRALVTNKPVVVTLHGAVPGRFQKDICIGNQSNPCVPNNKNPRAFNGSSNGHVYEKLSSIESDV
Sequence of Glutamate receptor ionotropic, NMDA 2B (Rattus norvegicus) (Q00960 27-1482 limits assumed): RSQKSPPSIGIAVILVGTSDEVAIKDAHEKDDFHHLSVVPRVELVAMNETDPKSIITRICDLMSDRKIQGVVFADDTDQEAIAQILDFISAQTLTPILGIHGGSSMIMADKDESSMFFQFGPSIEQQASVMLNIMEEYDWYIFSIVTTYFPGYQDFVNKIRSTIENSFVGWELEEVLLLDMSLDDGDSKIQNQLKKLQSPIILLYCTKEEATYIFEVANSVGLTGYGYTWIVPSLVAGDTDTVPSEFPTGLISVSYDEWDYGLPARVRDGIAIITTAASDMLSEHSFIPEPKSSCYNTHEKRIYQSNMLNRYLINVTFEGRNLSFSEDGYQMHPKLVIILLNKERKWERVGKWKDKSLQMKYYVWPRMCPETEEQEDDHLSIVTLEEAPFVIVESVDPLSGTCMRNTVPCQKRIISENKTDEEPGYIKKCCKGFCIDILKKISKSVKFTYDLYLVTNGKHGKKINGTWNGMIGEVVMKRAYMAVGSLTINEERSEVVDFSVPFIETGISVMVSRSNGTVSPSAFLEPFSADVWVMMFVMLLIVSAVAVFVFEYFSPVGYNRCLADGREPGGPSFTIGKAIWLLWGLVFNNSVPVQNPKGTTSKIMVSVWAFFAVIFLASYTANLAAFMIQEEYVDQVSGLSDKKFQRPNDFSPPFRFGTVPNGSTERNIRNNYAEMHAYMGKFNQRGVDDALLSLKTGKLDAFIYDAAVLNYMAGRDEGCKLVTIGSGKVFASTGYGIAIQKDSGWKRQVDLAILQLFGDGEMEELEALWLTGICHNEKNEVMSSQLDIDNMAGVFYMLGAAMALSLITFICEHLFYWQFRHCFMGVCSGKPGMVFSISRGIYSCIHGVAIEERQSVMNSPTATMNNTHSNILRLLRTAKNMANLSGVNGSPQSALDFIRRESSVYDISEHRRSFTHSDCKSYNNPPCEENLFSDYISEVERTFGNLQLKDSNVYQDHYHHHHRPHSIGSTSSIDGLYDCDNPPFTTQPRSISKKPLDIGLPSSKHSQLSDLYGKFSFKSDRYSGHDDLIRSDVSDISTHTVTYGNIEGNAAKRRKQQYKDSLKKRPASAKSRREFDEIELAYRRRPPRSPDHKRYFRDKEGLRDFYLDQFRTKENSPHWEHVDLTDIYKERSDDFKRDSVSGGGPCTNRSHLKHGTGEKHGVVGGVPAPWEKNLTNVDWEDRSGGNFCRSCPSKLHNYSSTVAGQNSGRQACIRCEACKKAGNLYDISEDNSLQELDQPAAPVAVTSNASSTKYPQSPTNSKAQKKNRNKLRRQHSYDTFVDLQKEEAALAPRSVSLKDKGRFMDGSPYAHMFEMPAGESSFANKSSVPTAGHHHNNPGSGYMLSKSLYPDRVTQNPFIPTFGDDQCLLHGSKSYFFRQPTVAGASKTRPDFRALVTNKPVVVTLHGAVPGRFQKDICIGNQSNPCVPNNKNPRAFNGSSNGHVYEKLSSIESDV

Structure (SMILES)	ED50 (Mus musculus [1]) [µmol/kg]	ED50 (Mus musculus [2]) [µmol/kg]	further results
O=C(Cc1c[nH]c2ccccc12)N1CCC(Cc2ccccc2)CC1	39.2	70.3	
O=C(CN1CCC(Cc2ccccc2)CC1)c1c[nH]c2ccc(O)cc12	6.48	11.5	Activity [3]: 75%; IC50 [4]: 25 nM; Ki [4]: 23 nM; Activity [5]: 52%; Activity [6]: 23%; Activity [7]: Dose-dependent effect; Activity [8]: 92%
O=C(CCc1c[nH]c2ccccc12)N1CCC(Cc2ccccc2)CC1	57.6	> 100	
COc1ccc2[nH]cc(C(=O)CN3CCC(Cc4ccccc4)CC3)c2c1	36.5	59.9	
O=C(CN1CCN(Cc2ccccc2)CC1)c1c[nH]c2ccccc12	> 100	> 100	
O=C(C(=O)N1CCC(Cc2ccccc2)CC1)c1c[nH]c2ccccc12	0.95	22.4	Activity [8]: 36%
O=C(CN1CCC(Cc2ccccc2)CC1)c1c[nH]c2ccccc12	8.71	22.4	IC50 [4]: 769 nM; Activity [8]: 89%
COc1ccc2[nH]cc(CC(=O)N3CCC(Cc4ccccc4)CC3)c2c1	34.4	89	
O=C(Cc1c[nH]c2ccc(O)cc12)N1CCC(Cc2ccccc2)CC1	13.9	45.6	
C[C@@H](CN1CCC(Cc2ccccc2)CC1)[C@@H](O)c1ccc(O)cc1	10.6	40	
COc1ccc2[nH]cc(C(=O)C(=O)N3CCC(Cc4ccccc4)CC3)c2c1	78.8	> 100	
O=C(CN1CCC(Cc2ccccc2)CC1)c1c[nH]c2ccc(Br)cc12	49.7	84.9	
O=C(CN1CCC(Cc2ccccc2)CC1)c1c[nH]c2ncccc12	32.5	88.5	
O=C(C(=O)N1CCC(Cc2ccccc2)CC1)c1c[nH]c2ccc(O)cc12	> 100	> 100	IC50 [4]: 2660 nM; Activity [8]: 77%
O=C(Cc1c[nH]c2ccc(Br)cc12)N1CCC(Cc2ccccc2)CC1	5.42	27.3	
O=C(C(=O)N1CCC(Cc2ccccc2)CC1)c1c[nH]c2ccc(Br)cc12	47.9	> 100	
